UCH37 DUB inh = inhibitors of human UCH37 deubiquitinase, primary screen, biochemical, Ub-AMC cleavage, fluorescence; Ubiquitin carboxyl-terminal hydrolase isozyme L5 (Homo sapiens), Q9Y5K5; purified proteasome/UCH37; inhibition, % (concentration not given with the values); hit rate 0.33% among 330,000; AID 588478, 2011;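 active means mean inhibition over replicate wells above about 20%, limit read from the data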
Target sequence (Q9Y5K5 whole entry, looked up): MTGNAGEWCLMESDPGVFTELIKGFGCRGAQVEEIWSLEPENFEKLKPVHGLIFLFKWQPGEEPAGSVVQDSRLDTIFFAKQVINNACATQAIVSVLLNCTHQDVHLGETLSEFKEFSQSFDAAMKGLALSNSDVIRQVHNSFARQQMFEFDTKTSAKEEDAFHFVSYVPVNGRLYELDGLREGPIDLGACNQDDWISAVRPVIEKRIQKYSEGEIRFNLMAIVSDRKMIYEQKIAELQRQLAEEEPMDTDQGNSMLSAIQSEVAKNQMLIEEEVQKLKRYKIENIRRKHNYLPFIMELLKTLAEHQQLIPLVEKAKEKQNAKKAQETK
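Test system – human UCH37 enzyme supplied as purified proteasome complex · Incubation – 30 min preincubation with enzyme, 25 min cleavage at room temperature · Detection – AMC fluorescence from Ub-AMC cleavage, excitation 355 nm, emission 460 nm · Benchmarks – no-proteasome wells (full inhibition) and compound-free wells (no inhibition)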
UBC13 inh = UBC13 polyubiquitin chain formation inhibitors, primary screen, biochemical, TR-FRET, uHTS; AID 485273, 2010; Ubiquitin-conjugating enzyme E2 N (Homo sapiens), P61088; inhibition, % at 20 µM; hit rate 0.47% among 330,000; in the data active means inhibition above about 45%, passing the limit was not always enough; inconclusive means no clear call, values can overlap the other calls
Target sequence (P61088 whole entry, looked up): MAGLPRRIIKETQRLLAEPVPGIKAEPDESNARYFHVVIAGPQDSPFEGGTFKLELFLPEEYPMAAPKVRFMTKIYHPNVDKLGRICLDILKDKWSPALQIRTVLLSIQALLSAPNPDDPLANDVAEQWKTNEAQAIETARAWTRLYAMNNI
MEKK3 PB1 HTS = modulators of MEKK3-MEK5 PB1 binding, primary screen, biochemical, wildtype MEKK3, multiplex bead flow cytometry, Alexa488-MEK5; AID 1529, 2009; Mitogen-activated protein kinase kinase kinase 3 (Homo sapiens), Q99759; binding response (% of control), % at 10 µM; hit rate 1.4% among 290,000; bead-based flow cytometry, Alexa488-MEK5 binding to MEKK3; actives lie on both sides; 0 = blocked by unlabeled MEK5, 100 = vehicle;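 active means binding response more than 3 SD above or below the average of its plate-row segment, actives on both sides; inconclusive means wells at one plate position flagged as instrument error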;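 further: Alexa488 bead fluorescence after subtracting the streptavidin-only scavenger bead signal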
MEKK2 mut-MEK5 = MEK5 binding signal on mutant MEKK2 PB1, primary screen, biochemical, multiplex bead flow cytometry, Alexa488-MEK5. AID 1530, 2009. percent response, % at 10 µM. Alexa488-MEK5 binding to MEKK2 mutant. hit rate 0.35% among 290,000; in the data active means percent response above about 24%, passing the limit was not always enough
Apaf-1 inh = inhibitors of human Apaf-1 apoptosome, primary screen, biochemical, DEVD-Rh110 fluorescence, uHTS | Apoptotic protease-activating factor 1 (Homo sapiens), O14727 | reconstituted apoptosome caspase-3 activity | inhibition, % at 20 µM | hit rate 0.71% among 330,000; active means inhibition of at least 40% at 20 µM
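Material: cell-free apoptosome with Apaf-1, procaspase-3 and caspase-9; Buffer or medium: Hepes pH 7.5 with detergent and BSA; Reagent: cytochrome c trigger plus (Z-DEVD)2-Rh110 caspase-3 substrate; Times: compound with Apaf-1, dATP, procaspase-3 30 min, then 50 min reaction, room temperature; Technique: Rh110 fluorescence intensity.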
MEKK2 WT-MEK5 = modulators of MEK5 binding to wildtype MEKK2, primary screen, biochemical, multiplex bead flow cytometry, Alexa488-MEK5; Mitogen-activated protein kinase kinase kinase 2 (Homo sapiens), Q9Y2U5; Alexa488-MEK5 binding to MEKK2 WT; actives lie on both sides; binding response (% of control), % at 10 µM; hit rate 1.1% among 290,000; AID 1531, 2009; in the data active means binding response below about 67% or above about 130%; inconclusive means no clear call, values can overlap the other calls; inactive means in between
MEKK2wt confirm = modulators of MEK5 binding to wildtype MEKK2, confirmation, biochemical, single concentration, multiplex bead flow cytometry | binding response (% of control), % at 10 µM | AID 1892, 2009 | hit rate 2.4% among 5,900 | Alexa488-MEK5 binding to MEKK2 WT; actives lie on both sides | shares compounds with MEKK3 PB1 HTS; in the data active means binding response below about 16% or above about 210%; inactive means in between
MEKK2mut confirm = mutant MEKK2 PB1-MEK5 binding signal retest – biochemical, single concentration, multiplex bead flow cytometry, confirmation | Alexa488-MEK5 binding to MEKK2 mutant | hit rate 2% among 5,900 | shares compounds with MEKK3 PB1 HTS | percent response, % at 10 µM | AID 1893, 2009; in the data active means percent response mostly above about 71%, no sharp cut-off; inactive means mostly below about 38%;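 further: higher means compound restores mutant binding toward wildtype level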
MEKK3 confirm = MEKK3 wild-type PB1 binding to MEK5, inhibitors, confirmation, biochemical, bead multiplex flow cytometry, single concentration, wildtype | binding response (% of control), % at 10 µM | hit rate 1.8% among 5,900 | shares compounds with MEKK3 PB1 HTS | Alexa488-MEK5 binding to MEKK3; hits give low values;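 active means binding response below 72% of control, or above a set upper limit, though filed actives all read lower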
Hits are given with their value; 0 = inactive; ? = inconclusive; - = not tested or not shown; [ ] = dose if it differs, or a comment. A selection: hits, their analogues and other compounds. The true share with any hit is near 3%.

SMILES	UCH37 DUB inh	UBC13 inh	MEKK3 PB1 HTS	MEKK2 mut-MEK5	Apaf-1 inh	MEKK2 WT-MEK5	MEKK2wt confirm	MEKK2mut confirm	MEKK3 confirm
Cn1ccnc1C(=O)C1CCCN(Cc2cn[nH]c2-c2ccc(-c3ccccc3)cc2)C1 (stereo not given)	-	0	0	0	0	148	0	0	0
CCN(CC)c1ccc(/C=C/c2nc3ccccc3s2)cc1	-	0	0	0	0	0	-	-	-
Cc1ccc2c(c1)C(=O)CC1(CCC(C(C)(C)C)CC1)O2 (stereo not given)	0	0	0	0	0	0	-	-	-
Cc1cccc(CCNC(=O)CN(C)S(=O)(=O)c2cnc[nH]2)c1	0	0	0	0	0	0	-	-	-
COc1ccc(-c2coc3cc(O)cc(O)c3c2=O)cc1OC	0	0	132	0	0	0	0	0	0
CCOC(=O)c1c(NC(=S)NCc2ccccc2)sc2c1CCN(C(=O)OCC)C2	0	0	0	0	0	0	-	-	-
Cc1cc(N2CCN(Cc3nc(-c4ccc(Cl)cc4)oc3C)CC2)cc(C)n1	0	0	0	0	0	0	-	-	-
C#CCOCCOCCOCCNc1nc(N2CCOCC2)nc(N2CCN(C(=O)CCCCCCCCCCNC(=O)[C@@H]([C@H](C)O)n3cc(C)nn3)CC2)n1	0	0	-	-	0	-	-	-	-
Cc1ccc(C2OC34CCCCCC3C(C#N)(C(=N)O4)C2(C#N)C#N)cc1 (stereo not given)	0	0	56.0[inhibitor]	0	0	0	0	0	0
COc1ccc(/C=C2\Sc3ccc(C(=O)NC4CC4)cc3N(C)C2=O)cc1OC	0	0	0	0	0	0	-	-	-
O=C(Cc1cccs1)NCC1CCCO1 (stereo not given)	0	0	0	0	0	0	-	-	-
CCCC1=Nc2cc(C(=O)NCCCOC(C)C)ccc2Sc2ccccc21	0	0	0	0	0	0	-	-	-
O=C(NC1CCS(=O)(=O)C1)/C(=C\c1ccccc1)NC(=O)c1ccccc1 (stereo not given)	0	0	147	0	0	0	0	0	0
COc1ccc(C(=O)CSc2nc(-c3ccccn3)nc(C)c2Cl)cc1	0	0	128.0	0	0	0	0	0	0
CCOC(=O)CCCc1ccc(C(C)=NNC(N)=S)cc1	0	-	-	-	-	-	-	-	-
O=C(CN(Cc1ccco1)C(=O)c1cccc(Cl)c1)Nc1c(Cl)cc(Cl)cc1Cl	0	0	122	0	0	0	0	0	0
NC(=O)CSc1nnc(Cc2ccc3c(c2)OCO3)o1	0	0	143	0	0	0	1.0[inhibitor]	0	2.0
CN(C)S(=O)(=O)c1cccc(NC(=O)CSc2nc3c(cc2C#N)C(=O)CC(C)(C)C3)c1	0	0	0	0	0	0	-	-	-
CCCN(CCC)S(=O)(=O)c1ccc(NC(=O)Cc2cccs2)cc1	0	0	0	0	0	0	-	-	-
Cc1nn(CC(=O)c2ccccc2Cl)c(C)c1[N+](=O)[O-]	0	0	0	0	0	0	-	-	-
C=CCNC(=S)N/N=C(\C)c1cc(OC)c(OC)c(OC)c1	-	0	137	0	0	0	0	0	0
CCOC(=O)c1cc(CC)sc1/N=C/C1=C(O)CC(C)(C)CC1=O	-	0	136	0	0	0	0	0	0
Cc1nc2ccccn2c1C(=O)Nc1ccc2c(c1)OCCO2	0	0	132	0	0	0	0	0	0
CN(C)CCCN(C(=O)CCc1ccccc1)c1nc2ccc(F)cc2s1	0	0	129.0	0	0	0	0	0	0
CC(=NNC(=O)c1ccccc1)c1ccc(N2CCOCC2)cc1	0	-	-	-	-	-	-	-	-
SMILES	UCH37 DUB inh	UBC13 inh	MEKK3 PB1 HTS	MEKK2 mut-MEK5	Apaf-1 inh	MEKK2 WT-MEK5	MEKK2wt confirm	MEKK2mut confirm	MEKK3 confirm
CCCCC1=CC2=C(c3ccco3)C(=O)C(C)(OC(=O)c3ccc(OC)cc3)C(=O)C2=CN1C(CO)CO (stereo not given)	0	0	0	0	0	144	0	0	0
COc1ccc(N2CCN(C3CCCN(Cc4ccccc4OCCO)C3)CC2)cc1 (stereo not given)	0	0	0	0	0	0	-	-	-
CCc1cccc(CC)c1NC(=O)COC(=O)c1ccccc1-c1nc2ccccc2s1	0	0	48.0[inhibitor]	0	0	0	0	0	0
CCOc1ccccc1C(=O)Nc1ccccc1O	0	0	78[inhibitor]	0	0	0	0	0	0
O=C1c2cccc3cccc(c23)C(=O)N1CC1CCN(S(=O)(=O)c2ccccc2)CC1	0	-	-	-	-	-	-	-	-
CCOC(=O)c1ccc2c(c1)nc(SCC(=O)c1cc3ccccc3o1)n2CC	0	0	73.0[inhibitor]	0	0	55.0[inhibitor]	0	0	0
O=C(CN1CCN(Cc2ccc3c(c2)OCO3)CC1)N1CCc2[nH]c3ccccc3c2C1	0	-	0	0	-	0	-	-	-
Cc1c(C(=O)Nc2ccc(Oc3ccccc3)cc2)sc2nc3n(c(=O)c12)CCC3	0	0	77[inhibitor]	0	0	0	0	0	0
Cc1ccc(OCC(O)CN2C(=O)NC(C)(C)C2=O)cc1 (stereo not given)	0	0	73.0[inhibitor]	0	0	0	0	0	0
O=[N+]([O-])c1cc(CN2CCCC2)c2cccnc2c1O	-	-	0	0	-	0	-	-	-
O=C(NC1CCN(Cc2ccccc2)CC1)C1CCCN(c2nnc(-n3cccc3)s2)C1 (stereo not given)	0	0	0	0	0	0	-	-	-
O=C(NNC(=O)c1cccc(-n2cccc2)c1)c1ccc(F)cc1	0	0	-	-	0	-	-	-	-
CCOC(=O)c1c(-c2ccccc2)oc2ccc(OCC(=O)NNC(=O)CCCC(=O)O)cc12	0	0	0	0	0	0	-	-	-
CCC12CC3CC(C1)CC(C(=O)NNC(N)=O)(C3)C2	0	0	128	0	0	0	0	0	0
O=C(c1cccs1)N1CCCC(N2CCN(c3ccc(F)cc3)CC2)C1 (stereo not given)	0	0	0	0	0	0	-	-	-
CCOC(=O)N1CCC(N(CCN(C)C)C(=S)Nc2ccccc2C)CC1	0	0	130	0	0	0	0	0	0
COC1=C/C(=C/c2c(N)n3cc(C)sc3nc2=O)C=CC1=O	0	0	0	0	0	0	-	-	-
